In ChEMBL document CHEMBL1148645, “Imino-tetrahydro-benzothiazole derivatives as p53 inhibitors: discovery of a highly potent in vivo inhibitor and its action mechanism” (J Med Chem, 2006) one finds Activity and EC50 data, which are given here for ten molecules.

The structures appear in SMILES notation. Active and inactive are the calls of the source. The rule behind the calls is not given here.

The species named for one series is Mus musculus. Description: Toxicity against mouse E15.5 cortical neurones at 10 uM. To be noted: in vitro. Put shortly:
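E15 mouse primary cortical neurons were cultured in neurobasal/B27 and exposed to compound at 10 µM. Live cells were counted after calcein-AM staining, with hemoglobin quench and whole-well imaging. Each experiment was repeated at least six times.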

The next series deals with Cortical neurone. Put plainly: Inhibition of etoposide-induced death of mouse E15.5 cortical neurones. It counts as functional. The method in brief:
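Primary cortical neurons from E15 wild-type mouse embryos were exposed to etoposide at 1.25 and 2.5 µM, with compound alongside DMSO. Etoposide alone served as the control. Live cells were stained with calcein-AM for 45 min, quenched with hemoglobin, and whole wells were imaged and counted automatically. Survival is relative to untreated cultures set to 100%. At least six independent experiments were run, each in triplicate.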

In series [1] the target is Cellular tumor antigen p53 (Mus musculus) (UniProt P02340). Description: Inhibition of p53-mediated increase in p21/WAF1 level at 300 nM. It counts as functional. The note with it: filed as antagonist. Put shortly: (§1)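 Wild-type E15 mouse cortical neurons were kept 3 days in vitro in neurobasal/B27 and treated with etoposide to trigger p53 activation. Time-course and concentration-dependent experiments were run. p21/WAF1 protein was detected by western blot of total extracts made in boiling SDS/Tris buffer.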

The species entered for series [2] is Rattus norvegicus. Description: Protection against axotomy-induced RGC apoptosis in Wistar rat intravitreally injected with 0.06 uM. It counts as functional. The method in brief: (§2)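 Adult male Wistar rats (300-400 g) had the optic nerve transected, and RGCs were retrogradely labeled with FluoroGold placed on the stump. Compound or vehicle (DMSO 2%), 3 µL, was injected intravitreally on days 0, 3 and 7. Eyes were taken on day 14 and retinas flat-mounted. FG-positive RGCs were counted blind in fields at three eccentricities. Groups had n = 3-6, with DMSO as baseline; results are given as mean ± sem.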

Series [3] deals with Cellular tumor antigen p53 (Mus musculus) (UniProt P02340). Description: Inhibition of p53-mediated increase in p21/WAF1 level at 30 nM. The note with it: filed as antagonist. The class given is functional. Put shortly:
as §1

The species entered for series [4] is Rattus norvegicus. Put plainly: Protection against axotomy-induced RGC apoptosis in Wistar rat intravitreally injected with 6 uM. It counts as functional. Put shortly: as §2

Sequence of Cellular tumor antigen p53 (Mus musculus) (P02340 whole entry): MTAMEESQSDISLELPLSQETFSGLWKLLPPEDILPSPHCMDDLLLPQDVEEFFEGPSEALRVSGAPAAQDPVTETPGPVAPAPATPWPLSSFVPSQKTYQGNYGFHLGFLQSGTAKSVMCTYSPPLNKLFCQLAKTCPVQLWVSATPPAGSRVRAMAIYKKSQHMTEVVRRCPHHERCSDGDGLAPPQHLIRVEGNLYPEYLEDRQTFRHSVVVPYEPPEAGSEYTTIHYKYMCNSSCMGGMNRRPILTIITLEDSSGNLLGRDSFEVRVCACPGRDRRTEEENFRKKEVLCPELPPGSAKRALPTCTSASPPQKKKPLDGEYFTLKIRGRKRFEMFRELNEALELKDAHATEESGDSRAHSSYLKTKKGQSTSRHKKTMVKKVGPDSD

For the molecule `Br.COc1ccc(C(=O)Cn2c3c(sc2=N)CCCC3)cc1`, in the series listed under Mus musculus, the Activity entry was “Non-toxic”. Also, in the series with Cortical neurone, the outcome was inactive.

With `Br.N=c1sc2c(n1CC(=O)c1ccc([N+](=O)[O-])cc1)CCCC2`, the Activity entry in the series listed under Mus musculus is “Non-toxic”; in series [1], “Antagonist”; in the series filed under Rattus norvegicus [2] it was 150%. In the series on Cortical neurone, the outcome was Active.

With `O=[N+]([O-])c1ccc(-c2cn3c4c(sc3n2)CCCC4)cc1`, the results for the Activity entry (in the series filed under Mus musculus; in series [3]) were “Non-toxic” and “Antagonist”, respectively. Moreover, in the series on Cortical neurone (read-out: ED50 (the source's name)), the EC50 worked out at 0.03 µM. In addition, the outcome in the series listed under Rattus norvegicus [2] (in the assay text read “6 uM” for “0.06 uM”) and in the series filed under Rattus norvegicus [4] was inactive.

Take `Br.N=c1sc2c(n1C/C(=N/O)c1ccc([N+](=O)[O-])cc1)CCCC2`: the Activity result in the series filed under Mus musculus was “Non-toxic”. For the same molecule, the result in the series with Cortical neurone was inactive.

`Br.COc1ccc(C(=O)Cn2c3c(sc2=N)CC2CCCCC2C3)cc1` (stereo not given): in the series filed under Mus musculus, the Activity entry is “Non-toxic”.

With `Br.N=c1sc2c(n1CC(=O)c1ccc([N+](=O)[O-])cc1)CC1CCCCC1C2` (stereo not given), the Activity result in the series filed under Mus musculus is given as “Non-toxic”. For the same molecule, in the series with Cortical neurone, the result was Active.

In the case of `Br.Cc1ccc(C(=O)Cn2c3c(sc2=N)CCCCC3)cc1`, the Activity result in the series filed under Mus musculus is given as “Non-toxic”. The result in the series with Cortical neurone was inactive.

On to `O=[N+]([O-])c1ccc(-c2cn3c4c(sc3n2)CC2CCCCC2C4)cc1` (stereo not given), for which the Activity entry in the series filed under Mus musculus is “Non-toxic”.

On to `Br.Cc1ccc(C(=O)Cn2c3c(sc2=N)CCCC3)cc1`, for which the Activity result was “Antagonist” in series [1], 98% in the series listed under Rattus norvegicus [2] and 131% in the series filed under Rattus norvegicus [4]. In addition, in the series on Cortical neurone, the outcome was Active.

`Br.Cc1ccc(C(=O)Cn2c3c(sc2=N)CC2CCCCC2C3)cc1` (stereo not given): the Activity entry in the series listed under Mus musculus is “Non-toxic”. Further, in the series on Cortical neurone, the result was inactive.
